{"source": "ChEMBL document CHEMBL1142954", "about": "“Metabolically stabilized benzothiazoles for imaging of amyloid plaques” (J Med Chem, 2007)", "key": {"Mus musculus": {"test_system": "Mus musculus", "assay": "Ratio of drug uptake in iv dosed Balb/C mouse brain at 2 to 30 mins", "format": "ADME, organism-based", "conditions": "in vivo", "method_in_brief": "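Wild-type mice received the 11C-labeled tracers i.v. Brain uptake was measured as %ID/g at 2 and 30 min post-injection, and the 2 min/30 min ratio was taken. Means ± sd, n = 4-5.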"}, "[1]": {"assay": "Displacement of [3H]PIB from human A-beta-40 peptide", "method_in_brief": "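Competition binding against [3H]PIB using precipitated synthetic Aβ(1-40) peptide aggregates. Ki derived from competition data.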"}, "Plasma": {"test_system": "Plasma", "assay": "Metabolic stability in Balb/C mouse plasma assessed as radioactivity", "format": "ADME, cell-free"}, "[2]": {"assay": "Lipophilicity, log P of the compound", "format": "physicochemical", "conditions": "octanol/water", "method_in_brief": "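Octanol–PBS partition (log Poct/PBS) measured on the N-11C-labeled radiotracers.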"}}, "note": "pKi: −log10 of the molar value."}
{"smiles": "[11CH3]Nc1ccc(-c2nc3cc(F)ccc3s2)cc1", "values": [{"measurement": "Ratio", "setting": "Mus musculus", "result": 2.5}, {"measurement": "pKi", "setting": "[1]", "result": 7.91}, {"measurement": "t1/2", "setting": "Plasma", "result": 6.8, "unit": "min"}, {"measurement": "logP", "setting": "[2]", "result": 3.27}]}
{"smiles": "[11CH3]Nc1ccc(-c2nc3cc(F)ccc3s2)cc1Br", "values": [{"measurement": "Ratio", "setting": "Mus musculus", "result": 2.5}, {"measurement": "pKi", "setting": "[1]", "result": 8.89}, {"measurement": "t1/2", "setting": "Plasma", "result": 7.2, "unit": "min"}, {"measurement": "logP", "setting": "[2]", "result": 4.18}]}
{"smiles": "[11CH3]Nc1ccc(-c2nc3cc(F)ccc3s2)cc1Cl", "values": [{"measurement": "Ratio", "setting": "Mus musculus", "result": 9.8}, {"measurement": "pKi", "setting": "[1]", "result": 8.47}, {"measurement": "t1/2", "setting": "Plasma", "result": 22.1, "unit": "min"}, {"measurement": "logP", "setting": "[2]", "result": 2.81}]}
{"smiles": "[11CH3]Nc1ccc(-c2nc3ccccc3s2)cc1F", "values": [{"measurement": "Ratio", "setting": "Mus musculus", "result": 3.1}, {"measurement": "pKi", "setting": "[1]", "result": 8.17}, {"measurement": "t1/2", "setting": "Plasma", "result": 8.4, "unit": "min"}, {"measurement": "logP", "setting": "[2]", "result": 3.05}]}
{"smiles": "Cc1cc(-c2nc3cc(F)ccc3s2)ccc1N[11CH3]", "values": [{"measurement": "Ratio", "setting": "Mus musculus", "result": 6.3}, {"measurement": "pKi", "setting": "[1]", "result": 8.08}, {"measurement": "t1/2", "setting": "Plasma", "result": 14.3, "unit": "min"}, {"measurement": "logP", "setting": "[2]", "result": 2.93}]}
{"smiles": "Cc1cc(-c2nc3ccccc3s2)ccc1N[11CH3]", "values": [{"measurement": "Ratio", "setting": "Mus musculus", "result": 2.8}, {"measurement": "pKi", "setting": "[1]", "result": 8.36}, {"measurement": "t1/2", "setting": "Plasma", "result": 7.5, "unit": "min"}, {"measurement": "logP", "setting": "[2]", "result": 3.36}]}
